According to ChEMBL document CHEMBL1140439, “Pharmacophore modeling, docking, and principal component analysis based clustering: combined computer-assisted approaches to identify new inhibitors of the human rhinovirus coat protein” (J Med Chem, 2005):

How the values were obtained:
[1] = system: WI-38; assay: Percent toxicity at 32 ug/mL on WI-38 cells; format: functional, Homo sapiens
Procedure, shortened: (§1)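 Static toxicity test on uninfected WI-38 monolayers at or near 100% confluency, in 5% EMEM with 0.5% DMSO. Compound given at the three highest concentrations (32, 10, 3.2 ug/mL). Monolayer reduction was scored against cell control; 50% or greater reduction counted as cytotoxic.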

[2] = Percent toxicity at 10 ug/mL on OH-I cells; range 50-100 %; format: functional, Homo sapiens
Procedure, shortened: (§2)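 Static toxicity test on uninfected OH-I monolayers at or near 100% confluency, in 2% McCoy's with 0.25% DMSO. Compound given at the three highest concentrations (100, 32, 10 ug/mL). Monolayer reduction was scored against cell control; 50% or greater reduction counted as cytotoxic.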

[3] = system: WI-38; assay: Percent toxicity at 10 ug/mL on WI-38 cells; format: functional, Homo sapiens; procedure, shortened: as §1
[4] = Percent toxicity at 32 ug/mL on OH-I cells; range 50-100 %; format: functional, Homo sapiens; procedure, shortened: as §2
[5] = Percent toxicity at 100 ug/mL on OH-I cells; range 50-100 %; format: functional, Homo sapiens; procedure, shortened: as §2
[6] = Effective concentration dissolved in DMSO against HRV serotype 39 in OH-I cells by multiple-cycle CPE inhibition assay; spectrophotometric; format: functional, cell-based, Homo sapiens
Procedure, shortened: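 HRV serotype 39 CPE inhibition assay in triplicate 85% confluent OH-I monolayers, 2% McCoy's, 0.25% DMSO final, compound at 100–0.1 ug/mL. Once virus controls reached 80–100% CPE (32–320 TCID50), cells were stained with 0.4% crystal violet for 20–30 min at room temperature, destained with 30% methanol/10% acetic acid, and OD read at 550 nm. EC50 is the concentration giving a 50% OD increase versus virus control, from Chou–Chou dose-effect analysis.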

[7] = Effective concentration dissolved in DMSO against HRV serotype 39 in OH-I cells by multiple-cycle CPE inhibition assay; microscopic; format: functional, cell-based, Homo sapiens
Procedure, shortened: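 Multiple-cycle CPE inhibition assay, HRV serotype 39 (ATCC), 85% confluent OH-I monolayers in 2% McCoy's, 0.25% DMSO final. Triplicate wells received compound then three serial log virus dilutions. EC50 taken as the concentration giving 50% CPE inhibition.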

[8] = system: WI-38; assay: Effective concentration dissolved in DMSO against HRV serotype 39 in WI-38 cells by multiple-cycle CPE inhibition assay; microscopic; format: functional, cell-based; details: Homo sapiens
Procedure, shortened: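 Multiple-cycle CPE assay with HRV serotype 39 on 100% confluent WI-38 fibroblasts in 5% EMEM, 0.5% DMSO final. Triplicate monolayers received compound at 32, 10, 3.2, 1.0, 0.1 ug/mL plus three serial log virus dilutions. Read only microscopically (staining too weak) after virus controls reached 80–100% CPE at 32–320 TCID50. EC50 is the concentration giving 50% CPE inhibition.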

[9] = Percent toxicity at 10 ug/mL on OH-I cells; format: functional, Homo sapiens; procedure, shortened: as §2
[10] = system: WI-38; assay: Cytostatic concentration against WI-38 cells; format: functional, Homo sapiens

| SMILES | Toxicity [1] | Toxicity [2] [%] | Toxicity [3] | Toxicity [4] [%] | Toxicity [5] [%] | EC50 [6] [µM] | EC50 [7] [µM] | EC50 [8] [µM] | Toxicity [9] [%] | Cytostatic concentration [10] [µg/mL] |
| --- | --- | --- | --- | --- | --- | --- | --- | --- | --- | --- |
| O=C(Nc1ccc(SC(F)(F)F)cc1)Nc1ccc(-n2ccc(C(F)(F)F)n2)cc1 | <=50% | 100 | <=50% | 100 | 100 | 246 | 247 | 11.2 | – | – |
| CC1(C)CCc2cc(CN3CCN(c4ncc(C(F)(F)F)cc4Cl)CC3)ccc2O1 | – | – | – | 100 | 100 | 32.1 | 35.7 | < 72.7 | 30 | – |
| Cc1csc2c(N3CCN(C(=O)Nc4ccc(OC(F)(F)F)cc4)CC3)ncnc12 | – | 100 | – | 100 | 100 | 4.3 | 7.3 | 48 | – | – |
| CC1(C)CCc2cc(CN3CCN(c4ccc(C(F)(F)F)cn4)CC3)ccc2O1 | – | – | – | 100 | 100 | 17 | 15 | 165 | 30 | – |
| COC(=O)c1ccc(CSc2nnc(-c3ccc4ncccc4c3)n2C)cc1 | – | – | – | – | 30 | 88.4 | 142 | < 82 | – | – |
| CCOC(=O)/C=C/[C@H](C[C@@H]1CCNC1=O)NC(=O)[C@@H](CC(=O)[C@@H](NC(=O)c1cc(C)on1)C(C)C)Cc1ccc(F)cc1 [RUPINTRIVIR] | – | – | – | – | – | – | – | – | – | >100 |
| Cc1cc(CCCOc2c(C)cc(-c3noc(C(F)(F)F)n3)cc2C)on1 [PLECONARIL] | – | – | – | – | – | – | – | – | – | 30 |
| COc1cc2c(cc1OC)C(C)N(C(=O)Nc1ccc(OC(F)(F)F)cc1)CC2 (stereo not drawn) | – | 100 | – | 100 | 100 | 4.9 | 121 | < 78 | – | – |
